The data set is described as follows: Toxicity liver stage against HepG2, at 10uM. Set-up: test concentration 10 uM, cell line HepG2-A16-CD81EGFP. The settings on record: human, HepG2-A16-CD81EGFP cells; read-out: INHIBITION
The data set is classed as cell-based. The essentials:
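Uninfected HepG2-A16-CD81EGFP cells, 3 × 10^3 per well, 1536-well, plated on prespotted compound at 10 μM final, parasite-free screening media added to match infected plates; puromycin 10 μM positive, DMSO 0.5% negative; run in parallel with 48 h PbLuc assay at 37 °C, 5% CO2; viability by CellTiter-Glo luminescence, normalized to controls.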

Consider `CCc1noc(C(C)N2CCN(CC(C)C)CC2)n1` (stereo unspecified), for which the cytotoxicity at 10 µM was -4.05%.
Under `COCc1ccc(C(=O)N2CC[C@@](O)(COC)C(C)(C)C2)o1` stands -2.69%.
Next, `CC(C)C(Sc1nnnn1-c1ccccc1)C(=O)NCc1cccnc1` (stereo unspecified): -3.02%; `COCCO[C@@H]1CCN(C(=O)c2occc2C)[C@H]1Cc1cnn(C)c1`: 5.1%; `O=C(c1cccnc1N1CCOC(c2ccc(F)cc2)C1)N1CCCC1` (stereo unspecified): 8.04%.
Under `O=C(N1CCOCC1)[C@@]12CCO[C@@H]1CCN(Cc1ccncc1)C2` stands -1.2%.
Take `O=C(NCc1cccnc1)NCC(O)c1ccccc1C(F)(F)F` (stereo unspecified): the cytotoxicity at 10 µM was found to be 1.5%.
Next, `COCc1nccc(C2CCCN(Cc3cccc(C#N)c3)C2)n1` (stereo unspecified): 18.7%; `CCc1cnc(CN2CCCC2c2noc(C3CC3)n2)o1` (stereo unspecified): -4.84%; `O=C1CCSCC(C(=O)N2CCOCC2)N1` (stereo unspecified): -11.3%.
As to `CC(C)Cc1cc(C(=O)N2CCC(Cc3cnn(C)c3)C2)cc(O)n1` (stereo unspecified), the cytotoxicity at 10 µM was -2.1%.
`Cc1cc(F)c2c(c1)CCCN2Cc1nc2c(cnn2C)c(=O)[nH]1`: the cytotoxicity at 10 µM worked out at 1.89%.
Next, `CCCN(C)CC1CCN(c2ncc(Br)cn2)C1` (stereo unspecified): -6.68%; `OCC1CCCN1c1cc(NCCc2ccsc2)ncn1` (stereo unspecified): 8.51%; `O=C(Nc1ccccc1)c1ccc(NCc2nccs2)nn1`: 5.62%.
For the molecule `Cn1cnc2c(-c3cccnc3)nc(C3CCN(S(C)(=O)=O)CC3)cc21`, the cytotoxicity at 10 µM is -118%.
As to `O=C(c1ccc2[nH]cnc2c1)N1CCC(Oc2cccnc2)CC1`, the cytotoxicity at 10 µM is -12.8%.
Turning to `Cc1noc(-c2ccc(N3CCC[C@H]3CO)nc2)n1`, the cytotoxicity at 10 µM is 1.48%.
Under `CNS(=O)(=O)c1cccc(CNC(=O)CCc2ccsc2)c1` stands 13.5%; under `CNC(=O)c1ccc2c(c1)C1(CCN(CC(C)C)CC1)C(=O)N2`, -2.56%; under `C=C(C)COc1cccc(CNC(COC)c2ccnn2C)c1` (stereo unspecified), -3.57%.
With `COCC(=O)Nc1ccc([C@@H](O)[C@H]2COCC(=O)N2C)cc1`, the cytotoxicity at 10 µM was 10.3%.
For the molecule `CS(=O)(=O)CCN1CC(c2ccccc2)(c2ccccc2)CCC1=O`, the cytotoxicity at 10 µM worked out at 0.623%.
Under `c1cnnc(N2CCCC2CNCc2nc(-c3cccs3)no2)c1` (stereo unspecified) stands -7.69%.
Next, `CCN1CCN(CCCNC(=O)c2cc3ccc(C)cc3nc2C)CC1`: 5.33%; `CN(C)C(=O)c1cnc2n1CCN(Cc1cccnc1)C2`: -67%; `CCOCC(=O)N1C[C@@H]2CC[C@H](Oc3ccccc3)[C@@H]2C1`: -16.1%.
Next, `CCn1ccnc1CN1CCN(CCOc2cccc(C#N)c2)CC1`: -6.95%; `CC(C)c1n[nH]c(C(=O)Nc2ccnn2C(C)C)c1Br`: 13.8%; `O=C(NCCC(=O)N1CCCCCC1)c1c(O)cc(F)cc1F`: -1.8%.
For the molecule `O=C(c1ccccc1N1CCOCC1)N1CCCC(n2cccn2)C1` (stereo unspecified), the cytotoxicity at 10 µM is -7.32%.
Under `CC(=O)NCCNc1nc(C2CCCC2)nc2c1cnn2C` stands 7.39%.
Next, `CN(Cc1ccco1)Cc1ccccc1CNC(=O)c1cnc[nH]1`: 2.6%; `Cc1cnc(NC(=O)C(C)Oc2ccc3c(c2)OCO3)s1` (stereo unspecified): -5.22%.
Under `CC1(C(=O)N2CCOCC2)CN(Cc2ccccn2)CCO1` (stereo unspecified) stands 2.86%; under `CNC(=O)[C@H]1C[C@@H]2CN(C(=O)c3cscn3)C[C@@H]2N1S(C)(=O)=O`, -5.17%.
In the case of `C/C(Cl)=C/CNC(=O)C1CCC2(CC1)CN(C)C(=O)c1ccccc1O2` (stereo unspecified), the cytotoxicity at 10 µM was 4.52%.
Under `CC(O)CN1CCN(C(=O)Cc2ccccc2Cl)CC1` (stereo unspecified) stands -9.6%.
Next, `CN(C)C1CCCN(C(=O)c2ccc3sc4c(c3c2)CCNC4=O)CC1` (stereo unspecified): -8.58%; `Cc1nn(C)c2cnn(CC(=O)NCCc3ccccc3)c12`: 13.4%; `CCN(CC)C1COc2c(cc(Br)c(C)c2Br)C1=O` (stereo unspecified): 5.77%.
Under `Cc1ccc(CC(=O)N2CCc3nnc(N(C)C)cc3C2)s1` stands -9.01%; under `COc1ccc(C(=O)N2C[C@@H](CN3CCCCC3)[C@@H](CO)C2)cc1Cl`, -0.703%; under `CCc1ccc(C(=O)N2CCN(c3nc(C)cc(OC)n3)CC2)o1`, -18.7%.
Consider `CC(SCCC(=O)NC(N)=O)c1ccccc1F` (stereo unspecified), for which the cytotoxicity at 10 µM was 5.87%.
Under `O=C(CN1CCCS1(=O)=O)NCCOc1ccc2c(c1)CCC2` stands -2.5%.
Next, `Cc1nn(C)c(C)c1C1CCCN1CC(=O)NCc1ccco1` (stereo unspecified): -12.4%; `CC(C)c1nnc2n1CCN(Cc1cc(Cl)c3c(c1)OCCO3)C2`: 0.549%; `Cc1cncc(C2CCN(Cc3ccsc3)CC2)n1`: 4.86%.
Under `Cn1ccc(C(=O)NCCOc2ccc(C(C)(C)C)cc2)cc1=O` stands 9.71%; under `CSc1ccccc1C(=O)C1CCCN(Cc2cc(C(C)C)[nH]n2)C1` (stereo unspecified), -4.01%.
Take `CO[C@H]1CCN(Cc2cccs2)[C@@H]2CN(Cc3ccncc3)C[C@H]12`: the cytotoxicity at 10 µM was determined as 2.31%.
Under `CCOc1ccc(NC2CCN(CC(F)(F)F)C2=O)cc1C` (stereo unspecified) stands 1.41%.
Next, `O=C(Cc1ccccn1)N1C[C@H]2CC[C@@H](C1)N(Cc1ccccc1)C2=O`: -13%; `CCCC(C)N(C)Cc1nnc(-c2ccco2)o1` (stereo unspecified): 2.49%.
Under `COc1cccc(-c2noc(C3CCN(CC(N)=O)C3)n2)c1` (stereo unspecified) stands -11.3%.
Regarding `COc1cccc(N2CCN(Cc3ccc4[nH]ccc4c3)CC2=O)c1`, the cytotoxicity at 10 µM amounted to 4.59%.
Turning to `CC(=O)NC1CCN(C(=O)Nc2ccc(SC(F)F)cc2)CC1`, the cytotoxicity at 10 µM is -6.91%.
Next, `O=C(Nc1cc(-c2ccccc2)on1)N1CCN(CCO)CC1`: 3.3%; `CCOC(=O)N1CCN(C(=O)c2cc(-c3ccc(C)cc3)on2)CC1`: 5.68%; `Cc1noc([C@@H]2CC[C@@H]3[C@@H](CCN3S(=O)(=O)c3ccccc3)O2)n1`: 2.43%.
Next, `O=c1nc(SCc2ccc(Cl)cc2)c2c(n1CCO)CCC2`: 12.3%; `Cn1nnnc1SCCNC(=O)CC1CCc2ccccc21` (stereo unspecified): -2.49%; `CC(Nc1nc2c(cnn2C)c(=O)[nH]1)c1ccc(F)cc1` (stereo unspecified): 16.6%.
Under `c1ccc(Cn2cc3c(n2)C(CNCC2CCOCC2)OCC3)nc1` (stereo unspecified) stands -149%.
Turning to `O=C(NCC1CC1)[C@@H]1CCO[C@@H]2CCN(Cc3ccco3)C[C@H]21`, the cytotoxicity at 10 µM is -4.93%.
Under `CC(NC(=O)NCCCn1cncn1)c1ccc2c(c1)OCCO2` (stereo unspecified) stands -6.85%.
In the case of `Cn1nc(CN2CCCCC(N)C2)c2c(Cl)cccc21` (stereo unspecified), the cytotoxicity at 10 µM was -5.99%.
As to `O=C(CCc1cc(Cl)no1)N1CCC(c2cc3ncccc3cn2)CC1`, the cytotoxicity at 10 µM is 4.76%.
Next, `O=C(c1cc(=O)n(-c2ccccc2)[nH]1)N1CCOCC(O)C1` (stereo unspecified): -0.205%; `CCn1cc(NC(=O)NCC(O)COc2cccc(F)c2)cn1` (stereo unspecified): -2.86%.
Next, `Cc1noc(C)c1NC(=O)NC1CCN(C(=O)OC(C)(C)C)CC1`: 4.77%.
Next, `COc1ncc(NCc2ccc(F)cc2)cc1C(N)=O`: -0.976%; `CSCCNC(=O)c1coc(COc2ccc3sc(C)nc3c2)n1`: -1.51%.
Turning to `Cc1n[nH]c(C)c1-c1nccnc1CC1CCCN(C)C1` (stereo unspecified), the cytotoxicity at 10 µM was -18.3%.
Under `COc1ccc2nc(C)c(C(=O)NCCN3CCS(=O)(=O)CC3)cc2c1` stands -15.2%; under `COCCn1cc2c(n1)C(CNS(C)(=O)=O)OCC2` (stereo unspecified), 0.763%; under `CCCC(=O)NCC(=O)Nc1cc(F)ccc1SCC(F)F`, 10.8%.
Under `Cc1csc(C2CCCN(C(=O)c3c[nH]c(C)n3)C2)n1` (stereo unspecified) stands -17%; under `O=C(NCCc1c[nH]cn1)c1ccc2c(c1)C(=O)N(C1CC1)C2=O`, 11.7%; under `COc1ccc(NC(=O)CCC2CCCN(Cc3ncon3)C2)c(C)c1` (stereo unspecified), 0.523%.
`Cc1sc(NC(=O)CN(C)CCOc2cccc(F)c2)c(C)c1C`: the cytotoxicity at 10 µM was determined as 4.21%.
Take `CCC(C(=O)NCc1ccncc1)N(c1cccc(Cl)c1)S(C)(=O)=O` (stereo unspecified): the cytotoxicity at 10 µM is -4.31%.
With `Cc1c(CCC(=O)Nc2ccc(Br)cn2)cnn1C`, the cytotoxicity at 10 µM is -6.14%.
As for `CC(C(=O)NCCOc1ccc2c(c1)CCC2)n1cncn1` (stereo unspecified), the cytotoxicity at 10 µM was -1.58%.
As for `CN(C)C(=O)CC1CC2(CCN(Cc3cccs3)CC2)c2ccccc21` (stereo unspecified), the cytotoxicity at 10 µM was -3.87%.
As for `CN1CCN(C(=O)[C@H]2CC[C@@H]3[C@@H](CCN3Cc3ccsc3)O2)CC1`, the cytotoxicity at 10 µM came to 1.07%.
Under `CC(C)NC(=O)CN1CCC(c2cccc(F)c2)C1` (stereo unspecified) stands 0.103%; under `CC(C)(C)NS(=O)(=O)c1ccccc1CNCc1cccc(O)c1`, -7.43%; under `CC(C)[C@@H]1CN(Cc2ccccc2C#N)C[C@H]1NC(=O)N(C)C`, -12.3%.
Under `CCOC(=O)CSc1nnc([C@@H](N)C(C)C)o1` stands 0.979%.
Consider `OCCC1CN(C2CCC2)CCN1C1CCCC1` (stereo unspecified), for which the cytotoxicity at 10 µM is -18.5%.
Under `CC(C)[C@H](Nc1cc(-c2ccncc2)nc2ccnn12)C(N)=O` stands 0.782%; under `CC(c1nc(C(C)(C)C)no1)N1CCC(N2CCCC2)CC1` (stereo unspecified), 3.63%.
Under `O[C@@H]1C[C@@H](c2nc(Cc3ccccc3)no2)N(Cc2ncc[nH]2)C1` stands 2.63%; under `CC1CN(c2ncnc3c2cnn3C)CCN1c1nccs1` (stereo unspecified), 7.04%.

Source of the values: ChEMBL document CHEMBL4513216, “Probing the Open Global Health Chemical Diversity Library for Multistage-Active Starting Points for Next-Generation Antimalarials” (ACS Infect Dis, 2020).
